Data on 4 molecules can be found in ChEMBL document CHEMBL1132217, “Syntheses of biotinylated alpha-galactosylceramides and their effects on the immune system and CD1 molecules” (1999).

What all share (format): functional
Test [1] is filed under the species Mus musculus. Kind of test: [3H]-TdR uptake measured by spleen cell proliferation assay by adding compound dose of 1 ng/mL. The method, boiled down:
(§1)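 Spleens from female C57BL/6 mice dissociated in RPMI 1640, red cells lysed with Tris NH4Cl, washed three times in PBS. Cells (2.5 × 10^5/well, 10% FCS RPMI 1640) cultured with sample or DMSO vehicle (0.001–0.1%) for 18 h at 37 °C, 5% CO2; [3H]TdR 0.5 μCi/well added, uptake counted by liquid scintillation 8 h later. Mean ± S.D.; p < 0.05 vs vehicle.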

Test [2] is filed under the species Mus musculus. Nature of the test: [3H]TdR uptake measured by spleen cell proliferation assay by adding compound dose of 10 ng/mL. The method in brief: as §1
For test [3], the species on record is Mus musculus. Kind of test: [3H]TdR uptake measured by spleen cell proliferation assay by adding compound dose of 100 ng/mL. The method, boiled down: as §1

SMILES strings stand for the structures.

Regarding `CCCCCCCCCCCCCCC[C@@H](O)[C@H](CO[C@H]1O[C@@H](CO)[C@H](O)[C@H](O)[C@@H]1O)NC(=O)CCCCCCCCCCNC(=O)CCCCCNC(=O)CCCC[C@@H]1SC[C@@H]2NC(=O)N[C@@H]21`, the Incorporation in the test filed under Mus musculus [1] was found to be 4628 c.p.m; in the test filed under Mus musculus [2], 8665 c.p.m; in the test filed under Mus musculus [3], 14588 c.p.m.

In the case of `CCCCCCCCCCCCCCCC[C@H](CO[C@H]1O[C@@H](CO)[C@H](O)[C@H](O)[C@@H]1O)NC(=O)CCCCCCCCCCNC(=O)CCCCCNC(=O)CCCC[C@@H]1SC[C@@H]2NC(=O)N[C@@H]21`, the results for the Incorporation in the test listed under Mus musculus [1], in the test listed under Mus musculus [2] and in the test listed under Mus musculus [3] were 4803 c.p.m, 5330 c.p.m and 9427 c.p.m, respectively.

On to `CCCCCCCCCCCCCC[C@@H](O)[C@@H](O)[C@H](CO[C@H]1O[C@@H](CO)[C@H](O)[C@H](O)[C@@H]1O)NC(=O)CCCCCCCCCCNC(=O)CCCCCNC(=O)CCCC[C@@H]1SC[C@@H]2NC(=O)N[C@@H]21` (stereo in doubt; form 1), for which the Incorporation stood at 4811 c.p.m in the test listed under Mus musculus [1], 4833 c.p.m in the test listed under Mus musculus [2] and 5463 c.p.m in the test listed under Mus musculus [3].

Turning to `CCCCCCCCCCCCCCCCCCCCCCCCCC(=O)N[C@@H](CO[C@H]1O[C@H](CO)[C@H](O)[C@H](O)[C@H]1O)[C@H](O)[C@H](O)CCCCCCCCCCCCCC` [RGI-7000], the values for the Incorporation in the test filed under Mus musculus [1], in the test filed under Mus musculus [2] and in the test listed under Mus musculus [3] were 13499 c.p.m, 17438 c.p.m and 17636 c.p.m, respectively.
